Calls of active or inactive are those of the source. No cut-off for these calls is given here. Residues, ends and D or L forms follow the SMILES beside them.
What was measured:
[1] = Chemical stability assessed as compound remaining after proteolytic cleavage after 2 hrs in presence of chymotrypsin; format: physicochemical; details: read-out: Stability
Summary of the method: (§1)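 Each peptide at 0.76 mg/mL was incubated in PBS with 0.1 mg/mL chymotrypsin. Intact-peptide peak area was compared with an equivalent sample incubated in PBS alone.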

[2] = Chemical stability assessed as compound remaining after proteolytic cleavage after 20 hrs in presence of chymotrypsin; format: physicochemical; details: read-out: Stability; summary of the method: as §1
[3] = Inhibition of amyloid beta (1 to 40) fibril formation by thioflavin T fluorescent dye assay
Summary of the method: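 Aβ1-40 fractions were dissolved in 30 mM Tris/HCl pH 7.4 at 20 °C, with or without a 10-fold molar excess of inhibitor. Aliquots taken at 0.5, 1.5, 6, 8, 15 and 24 h went into ThT in 50 mM Tris/HCl pH 8.0. Fluorescence was read at 485 nm (excitation 450 nm) at 20 °C. Percent inhibition is relative to the parent pentapeptide. Three experiments, each sample in triplicate.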

[4] = Inhibition of amyloid beta (1 to 40) aggregation assessed as inhibition of protofbril formation
Summary of the method: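 Lyophilised Aβ1-40 was incubated in 30 mM Tris/HCl pH 7.4 at 20 °C, with or without a 10-fold molar excess of inhibitor. Aliquots taken at 30 min and 24 h were frozen, lyophilised, gold sputter-coated and imaged by scanning electron microscopy for protofibrils.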

Row | remaining at 2 h [1] [%] | remaining at 20 h [2] [%] | Activity [3] | Activity [4] | Compound
1 | 12 | – | – | – | Ac-LPFFD-NH2
2 | 22 | – | Active | – | Ac-LPFFDLPFFD-NH2
3 | 35 | 15 | – | – | CC(=O)N[C@@H](CC(C)C)C(=O)N1CCC[C@H]1CC(=O)N[C@@H](Cc1ccccc1)C(=O)N[C@@H](Cc1ccccc1)C(=O)N[C@@H](CC(=O)O)C(N)=O (HELM PEPTIDE1{[ac].L.[O=C(C[C@@H]1CCCN1[*:1])[*:2]].F.F.D.[am]}$$$$V2.0)

More lines, now with the values behind:

Row | Compound | remaining at 2 h [1] [%] | remaining at 20 h [2] [%] | Activity [3] | Activity [4]
4 | CC(=O)N[C@@H](CC(C)C)C(=O)N1C[C@@H](c2ccccc2)[C@@H]1C(=O)N[C@@H](Cc1ccccc1)C(=O)N[C@@H](Cc1ccccc1)C(=O)N[C@@H](CC(=O)O)C(N)=O (HELM PEPTIDE1{[ac].L.[O=C([C@H]1[C@H](c2ccccc2)CN1[*:1])[*:2]].F.F.D.[am]}$$$$V2.0) | 35 | 15 | – | –
5 | CC(=O)N[C@@H](CC(C)C)C(=O)N1CCC[C@H]1CS(=O)(=O)N[C@@H](Cc1ccccc1)C(=O)N[C@@H](Cc1ccccc1)C(=O)N[C@@H](CC(=O)O)C(N)=O | 35 | 15 | – | –
6 | CC(C)C[C@H](NS(=O)(=O)CCN(C)C)C(=O)N1CCC[C@H]1C(=O)N[C@@H](Cc1ccccc1)C(=O)N[C@@H](Cc1ccccc1)C(=O)N[C@@H](CC(=O)O)C(N)=O (HELM PEPTIDE1{[CN(C)CCS(=O)(=O)[*:2]].L.P.F.F.D.[am]}$$$$V2.0) | 70 | 55 | Active | Active
7 | CC(=O)N[C@@H](CC(C)C)C(=O)N1CC[C@H]1C(=O)N[C@@H](Cc1ccccc1)C(=O)N[C@@H](Cc1ccccc1)C(=O)N[C@@H](CC(=O)O)C(N)=O (HELM PEPTIDE1{[ac].L.[O=C([C@@H]1CCN1[*:1])[*:2]].F.F.D.[am]}$$$$V2.0) | 35 | 15 | Active | –
